The source of these data is ChEMBL document CHEMBL4251703, “Linker Variation and Structure-Activity Relationship Analyses of Carboxylic Acid-based Small Molecule STAT3 Inhibitors” (ACS Med Chem Lett, 2018).

In data set [1] the target is Signal transducer and activator of transcription 3 (Mus musculus) (UniProt P42227). Nature of the data set: (§1) Inhibition of STAT3 DNA binding activity in mouse NIH/3T3 nuclear extract preincubated for 30 mins followed by [32P]hSIE addition measured after 30 mins by electrophoretic mobility shift assay. The gist of the method: (§2)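 STAT3 DNA-binding was measured by EMSA using nuclear extracts of equal total protein from v-Src-transformed fibroblasts containing activated STAT3. Extracts were preincubated for 30 min with 0–100 μM compound, then incubated with radiolabeled hSIE probe.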
Signal transducer and activator of transcription 3 (Mus musculus), sequence (P42227 whole entry): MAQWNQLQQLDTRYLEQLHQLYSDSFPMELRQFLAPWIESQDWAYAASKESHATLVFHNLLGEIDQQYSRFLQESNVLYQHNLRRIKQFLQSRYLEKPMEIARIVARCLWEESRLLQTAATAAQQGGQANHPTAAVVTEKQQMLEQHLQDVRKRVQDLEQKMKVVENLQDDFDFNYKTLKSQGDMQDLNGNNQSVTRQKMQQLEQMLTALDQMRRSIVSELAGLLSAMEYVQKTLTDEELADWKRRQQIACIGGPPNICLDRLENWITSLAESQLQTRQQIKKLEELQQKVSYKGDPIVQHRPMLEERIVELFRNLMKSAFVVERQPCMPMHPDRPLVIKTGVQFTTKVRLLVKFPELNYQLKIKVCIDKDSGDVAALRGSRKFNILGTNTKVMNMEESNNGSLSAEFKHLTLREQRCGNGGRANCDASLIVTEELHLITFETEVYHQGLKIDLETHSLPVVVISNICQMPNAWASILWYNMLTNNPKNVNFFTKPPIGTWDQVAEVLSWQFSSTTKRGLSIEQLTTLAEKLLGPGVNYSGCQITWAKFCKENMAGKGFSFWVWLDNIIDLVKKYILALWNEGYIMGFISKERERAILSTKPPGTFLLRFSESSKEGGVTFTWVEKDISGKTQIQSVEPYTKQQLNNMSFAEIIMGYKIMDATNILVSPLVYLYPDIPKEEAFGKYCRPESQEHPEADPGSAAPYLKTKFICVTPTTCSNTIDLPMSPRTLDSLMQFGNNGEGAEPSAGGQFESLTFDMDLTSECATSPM

Data set [2] deals with Signal transducer and activator of transcription 3 (Homo sapiens) (UniProt P40763). Briefly: Inhibition of STAT3 in human MDA-MB-231 cells assessed as reduction in p-STAT3(Y705) level at 10 uM after 1 hr by immunoblot analysis. Format: cell-based. (A western blot detects proteins with antibodies after separation by electrophoresis.)
Signal transducer and activator of transcription 3 (Homo sapiens), sequence (P40763 whole entry): as the sequence (P42227 whole entry) above, with D760E counted along it
Data set [3] relates to MDA-MB-231. Briefly: Cytotoxicity against human MDA-MB-231 cells harboring active STAT3 assessed as decrease in cell viability up to 10 uM after 72 hrs by CyQuant dye based assay. It is filed as functional. The gist of the method: (§3)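 Cells were grown in 96-well format and treated once with 0–10 μM compound for 72 h. Viable cells were quantified by CyQuant proliferation assay and plotted as % viability against concentration. Data are mean ± SD of three independent determinations.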

For another data set, the system named is MDA-MB-468. Nature of the data set: Cytotoxicity against human MDA-MB-468 cells harboring active STAT3 assessed as decrease in cell viability up to 10 uM after 72 hrs by CyQuant dye based assay. It is filed as functional. The method, boiled down:
as §3

In the next data set the test system is MCF7. Nature of the data set: Cytotoxicity against human MCF7 cells assessed as decrease in cell viability up to 10 uM after 72 hrs by CyQuant dye based assay. It is filed as functional. The method, boiled down: as §3
Data set [4] has as its system MDA-MB-231. Nature of the data set: Anticlonogenic activity against human MDA-MB-231 cells up to 3 uM after 4 hrs by crystal violet staining based assay. Format: functional, cell-based. The method, boiled down: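 Single-cell cultures of MDA-MB-231 cells were treated once and cultured until large colonies were visible. Colonies were then stained with crystal violet, counted and plotted.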

The subject of data set [5] is MDA-MB-231. Briefly: Antimigratory activity against human MDA-MB-231 cells at 8 uM after 22 to […] hrs by inverted fluorescence microscope. Format: functional, cell-based. The gist of the method:
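Confluent MDA-MB-231 cultures were wounded and treated once with or without 8 μM compound. Migration into the denuded area was followed over 23 h and imaged. Controls received 0.05% DMSO.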

For data set [6], the target named is Signal transducer and activator of transcription 3 (Homo sapiens) (UniProt P40763). Briefly: Inhibition of STAT3 in human MDA-MB-231 cells assessed as reduction in p-STAT3(Y705) level at 5 uM after 1 to 24 hrs by immunoblot analysis. Format: cell-based.
Data set [7] shares this target. Briefly: Inhibition of STAT3 in human MDA-MB-468 cells assessed as reduction in p-STAT3(Y705) level at 5 uM after 1 to 24 hrs by immunoblot analysis. Format: cell-based.
Data set [8] has as its system MDA-MB-231. Nature of the data set: Cytotoxicity against human MDA-MB-231 cells harboring active STAT3 assessed as decrease in cell viability up to 5 uM after 72 hrs by trypan blue exclusion based phase-contrast microscopy. It is filed as functional.
The nature of data set [9]: Solubility of the compound in simulated intestinal fluid at pH 6.8. It is filed as physicochemical. The method, boiled down: (§4)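 Aqueous solubility was determined in pH 7.4 PBS and in pH 6.8 buffered simulated intestinal fluid, reported in μg/mL.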
The target of data set [10] is Signal transducer and activator of transcription 3 (Homo sapiens) (UniProt P40763). Nature of the data set: Inhibition of STAT3 DNA binding activity in human MDA-MB-231 nuclear extract at 10 uM after 3 hrs by electrophoretic mobility shift assay. The method, boiled down:
(§5)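 MDA-MB-231 breast cancer cells were exposed to 10 μM compound for 1, 3 or 24 h. Nuclear extracts of equal total protein were then assayed for STAT3 DNA-binding by EMSA.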
On the technique in general: In EMSA bound probe runs differently from free probe, usually more slowly.

The target is the same in data set [11]. Briefly: Inhibition of STAT3 DNA binding activity in human MDA-MB-231 nuclear extract at 10 uM after 1 hr by electrophoretic mobility shift assay. The gist of the method:
as §5

For data set [12] the target is unchanged. Nature of the data set: Inhibition of STAT3 DNA binding activity in human MDA-MB-231 nuclear extract at 10 uM after 24 hrs by electrophoretic mobility shift assay. The gist of the method:
as §5

The target of data set [13] is Signal transducer and activator of transcription 3 (Mus musculus, UniProt P42227). Described as §1. The gist of the method:
as §2

Data set [14] can be described thus: Solubility of the compound in PBS at pH 7.4. Format: physicochemical. The gist of the method: as §4
A short description of data set [15]: Half life in human liver microsomes. It is filed as ADME, microsome. A general note: Liver microsomes are a subcellular fraction often used to study metabolism.
Data set [16] can be described thus: Half life in mouse liver microsomes. Format: ADME, microsome.
Data set [17] deals with Signal transducer and activator of transcription 3 (Homo sapiens) (UniProt P40763). Nature of the data set: Inhibition of STAT3 DNA binding activity in human MDA-MB-468 nuclear extract at 5 uM after 3 to 24 hrs by electrophoretic mobility shift assay. The gist of the method: (§6)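 MDA-MB-468 cells received 5 μM compound for 3 or 24 h. STAT3 DNA-binding in nuclear extracts of equal total protein was then analysed by EMSA.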

The target is the same in data set [18]. Nature of the data set: Inhibition of STAT3 in human C8161 cells assessed as reduction in p-STAT3(Y705) level at 10 to 20 uM after 1 to 3 hrs by immunoblot analysis. It is filed as cell-based.
The target is the same in data set [19]. Nature of the data set: Inhibition of STAT3 in human 1205 Lu cells assessed as reduction in p-STAT3(Y705) level at 10 to 20 uM after 1 to 3 hrs by immunoblot analysis. It is filed as cell-based.
The target is the same in data set [20]. Briefly: Inhibition of STAT3 in human UACC-903 cells assessed as reduction in p-STAT3(Y705) level at 10 to 20 uM after 1 to 3 hrs by immunoblot analysis. Format: cell-based.
The species named for data set [21] is Homo sapiens. Nature of the data set: Cytotoxicity against human C8161 cells harboring active STAT3 assessed as decrease in cell viability up to 20 uM after 48 hrs by MTT assay. Format: functional, cell-based.
For data set [22], the species on record is Homo sapiens. Nature of the data set: Cytotoxicity against human 1205 Lu cells harboring active STAT3 assessed as decrease in cell viability up to 20 uM after 48 hrs by MTT assay. Format: functional, cell-based.
For data set [23], the species on record is Homo sapiens. Nature of the data set: Cytotoxicity against human C81-61 cells harboring active STAT3 assessed as decrease in cell viability up to 20 uM after 48 hrs by MTT assay. It is filed as functional, cell-based.
Data set [24] in a line: Cytotoxicity against human AR7119 cells assessed as decrease in cell viability up to 20 uM after 48 hrs by MTT assay. Format: cell-based.
Data set [25] in a line: Apparent permeability of the compound from apical to basolateral side in human Caco2 cells. Format: ADME, cell-based. To be noted: Caco-2.
Data set [26] has as its target Signal transducer and activator of transcription 3 (Homo sapiens) (UniProt P40763). Nature of the data set: Inhibition of STAT3 DNA binding activity in human MDA-MB-468 nuclear extract at 5 uM after 24 hrs by electrophoretic mobility shift assay. The method, boiled down:
as §6

Data set [27] has as its target Tyrosine-protein kinase JAK2 (Homo sapiens) (UniProt O60674). Briefly: Inhibition of JAK2 phosphorylation in human MDA-MB-231 cells at 5 uM after 24 hrs by immunoblot analysis. Format: cell-based.
Data set [28] addresses Proto-oncogene tyrosine-protein kinase Src (Homo sapiens) (UniProt P12931). Briefly: Inhibition of SRC phosphorylation in human MDA-MB-231 cells at 5 uM after 24 hrs by immunoblot analysis. It is filed as cell-based.
Data set [29] concerns the target Mitogen-activated protein kinase; ERK1/ERK2 (Homo sapiens) (UniProt P27361+P28482). Briefly: Inhibition of ERK1/2 phosphorylation in human MDA-MB-231 cells at 5 uM after 24 hrs by immunoblot analysis. Format: cell-based.

The structures appear in SMILES notation. Converted amounts (≈) assume the structure as drawn. The source made the active and inactive calls. No cut-off for these calls is given here.

Signal transducer and activator of transcription 3, sequence (P42227 whole entry): as the sequence (P42227 whole entry) above
Mitogen-activated protein kinase; ERK1/ERK2 (Homo sapiens), sequence (P27361 whole entry, looked up): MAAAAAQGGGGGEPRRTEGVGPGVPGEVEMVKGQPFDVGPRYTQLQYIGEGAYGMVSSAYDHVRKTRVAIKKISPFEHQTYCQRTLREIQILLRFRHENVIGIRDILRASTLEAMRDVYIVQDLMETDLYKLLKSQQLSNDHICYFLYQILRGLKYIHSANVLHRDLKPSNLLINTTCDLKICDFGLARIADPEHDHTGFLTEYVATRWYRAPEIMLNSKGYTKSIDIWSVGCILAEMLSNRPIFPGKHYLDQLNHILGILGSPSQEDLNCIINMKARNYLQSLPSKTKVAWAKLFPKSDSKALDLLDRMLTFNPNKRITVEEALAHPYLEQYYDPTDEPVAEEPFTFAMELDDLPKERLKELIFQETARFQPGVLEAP
Mitogen-activated protein kinase; ERK1/ERK2 (Homo sapiens), sequence (P28482 whole entry, looked up): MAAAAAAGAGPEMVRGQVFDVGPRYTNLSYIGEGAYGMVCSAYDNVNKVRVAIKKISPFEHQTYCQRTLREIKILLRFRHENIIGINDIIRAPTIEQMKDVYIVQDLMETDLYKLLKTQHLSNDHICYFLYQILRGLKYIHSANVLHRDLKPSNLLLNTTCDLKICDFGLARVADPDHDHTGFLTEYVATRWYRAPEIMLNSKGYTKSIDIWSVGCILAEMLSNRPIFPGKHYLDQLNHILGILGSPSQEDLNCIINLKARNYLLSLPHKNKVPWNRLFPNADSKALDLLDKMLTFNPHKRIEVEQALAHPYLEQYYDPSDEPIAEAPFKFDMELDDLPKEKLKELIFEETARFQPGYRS
Proto-oncogene tyrosine-protein kinase Src (Homo sapiens), sequence (P12931 2-536 limits assumed): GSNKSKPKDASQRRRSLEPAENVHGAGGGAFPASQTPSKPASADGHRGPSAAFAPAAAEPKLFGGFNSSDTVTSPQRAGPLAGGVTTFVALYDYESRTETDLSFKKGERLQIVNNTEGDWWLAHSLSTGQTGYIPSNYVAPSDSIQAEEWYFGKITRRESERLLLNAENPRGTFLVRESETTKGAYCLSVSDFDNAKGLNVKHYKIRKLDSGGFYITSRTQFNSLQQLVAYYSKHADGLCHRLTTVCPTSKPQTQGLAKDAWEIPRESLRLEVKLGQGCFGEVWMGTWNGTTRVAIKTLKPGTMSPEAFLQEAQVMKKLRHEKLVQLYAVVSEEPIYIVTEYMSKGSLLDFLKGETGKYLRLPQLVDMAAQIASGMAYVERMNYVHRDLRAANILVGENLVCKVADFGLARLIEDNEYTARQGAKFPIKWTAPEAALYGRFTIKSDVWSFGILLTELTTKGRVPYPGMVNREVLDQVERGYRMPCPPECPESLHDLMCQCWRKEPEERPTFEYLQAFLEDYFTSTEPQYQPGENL
Tyrosine-protein kinase JAK2 (Homo sapiens), sequence (O60674 whole entry): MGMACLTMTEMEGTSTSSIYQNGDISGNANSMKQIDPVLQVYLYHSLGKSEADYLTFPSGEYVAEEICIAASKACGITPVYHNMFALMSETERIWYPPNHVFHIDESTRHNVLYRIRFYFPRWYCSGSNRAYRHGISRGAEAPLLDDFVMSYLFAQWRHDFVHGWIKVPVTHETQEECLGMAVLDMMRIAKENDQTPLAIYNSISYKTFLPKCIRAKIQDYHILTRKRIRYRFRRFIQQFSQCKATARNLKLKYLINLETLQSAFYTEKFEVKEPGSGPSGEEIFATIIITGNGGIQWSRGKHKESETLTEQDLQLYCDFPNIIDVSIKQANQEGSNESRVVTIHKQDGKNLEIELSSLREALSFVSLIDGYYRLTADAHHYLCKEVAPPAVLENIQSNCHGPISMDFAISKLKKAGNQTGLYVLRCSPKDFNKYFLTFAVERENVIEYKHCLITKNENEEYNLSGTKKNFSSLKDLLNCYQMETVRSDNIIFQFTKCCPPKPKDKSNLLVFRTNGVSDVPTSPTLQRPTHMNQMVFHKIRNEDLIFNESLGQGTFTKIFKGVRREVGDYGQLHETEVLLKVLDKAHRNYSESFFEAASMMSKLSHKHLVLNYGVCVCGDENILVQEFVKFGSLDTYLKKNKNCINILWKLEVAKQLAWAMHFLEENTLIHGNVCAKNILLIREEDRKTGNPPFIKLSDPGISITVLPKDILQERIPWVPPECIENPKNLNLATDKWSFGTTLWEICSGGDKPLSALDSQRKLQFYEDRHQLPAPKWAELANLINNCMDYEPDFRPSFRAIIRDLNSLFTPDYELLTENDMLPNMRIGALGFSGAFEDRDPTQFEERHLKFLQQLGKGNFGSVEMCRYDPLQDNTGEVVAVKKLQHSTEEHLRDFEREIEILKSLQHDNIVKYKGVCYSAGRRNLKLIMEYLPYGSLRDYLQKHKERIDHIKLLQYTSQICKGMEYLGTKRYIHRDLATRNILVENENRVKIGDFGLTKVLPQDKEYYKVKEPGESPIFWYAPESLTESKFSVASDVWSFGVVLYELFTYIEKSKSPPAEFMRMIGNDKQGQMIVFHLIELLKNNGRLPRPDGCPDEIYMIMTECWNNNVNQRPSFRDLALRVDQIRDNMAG

Take `Cc1cc(C(=O)O)ccc1N(Cc1ccc(C2CCCCC2)cc1)C(=O)CN(C)S(=O)(=O)c1c(F)c(F)c(F)c(F)c1F`: the inhibition result in data set [1] is “inactive”. Besides, the inhibition result in data set [2] is “Active”. For the same compound, the outcome in the data set on MDA-MB-231 [3], in the data set with MDA-MB-468, in the data set on MDA-MB-231 [4] and with MDA-MB-231 [5] was Active. Moreover, the outcome in the data set with MCF7 was inactive.
Turning to `C[C@H](C(=O)N(Cc1ccc(C2CCCCC2)cc1)c1ccc(C(=O)O)cc1F)N(C)S(=O)(=O)c1c(F)c(F)c(F)c(F)c1F`, the “p-STAT3(Y705) reduction (qualitative call)” value (shortened to “p-STAT3(Y705) reduction”) in data set [6] is “Active”. In [7], the inhibition result is “Active”. Also, the result in the data set with MDA-MB-231 [3], with MDA-MB-468 and with MDA-MB-231 [8] was Active. For the same compound, in the data set with MCF7, the result was inactive.
Consider `C[C@H](C(=O)N(Cc1ccc(C2CCCCC2)cc1)c1ccc(C(=O)[O-])c(O)c1)N(C)S(=O)(=O)c1c(F)c(F)c(F)c(F)c1F.[Na+]`, for which the solubility (in general, the dissolved amount per volume that the medium holds) in data set [9] is 127 µg/mL.
In the case of `C[C@@H](C(=O)N(Cc1ccc(C2CCCCC2)cc1)c1ccc(C(=O)O)c(O)c1)N(C)S(=O)(=O)c1c(F)c(F)c(F)c(F)c1F`, the inhibition result in [10] and in data set [12] was “Active” each time. In addition, in [11], the inhibition result was “inactive”.
`CN(CC(=O)N(Cc1ccc(C2CCCCC2)cc1)c1ccc(C(=O)O)cc1Cl)S(=O)(=O)c1c(F)c(F)c(F)c(F)c1F`: the IC50 – broadly, the concentration that inhibits the measured activity by half – in data set [13] was 8.6 to 14.4 µM. For the same compound, the inhibition result in data set [2] is “Active”. The result in the data set with MDA-MB-231 [3], in the data set on MDA-MB-468, in the data set with MDA-MB-231 [4] and with MDA-MB-231 [5] was Active. In addition, the outcome with MCF7 was inactive.
`CN(CC(=O)N(Cc1ccc(C2CCCCC2)cc1)c1ccc(C(=O)NO)cc1)S(=O)(=O)c1c(F)c(F)c(F)c(F)c1F`: the solubility in data set [14] was 0.3 µg/mL (≈ 0.48 µM); in [9], 74 µg/mL (≈ 118 µM). Besides, the half-life in data set [15] and in data set [16] was ≥ 17 min throughout.
Consider `C[C@H](C(=O)N(Cc1ccc(C2CCCCC2)cc1)c1ccc(C(=O)O)c(O)c1)N(C)S(=O)(=O)c1c(F)c(F)c(F)c(F)c1F` [listing 1 of 2 here], for which the inhibition result in data set [1], in data set [10], in [17], in data set [7], in [18] and in data set [19] was “Active” each time. In addition, in data set [20], the inhibition result is “Active”. For the same compound, the inhibition entry in data set [11] and in data set [12] was “inactive” each time. The “p-STAT3(Y705) reduction” value in data set [6] was “Active”. Besides, the outcome in the data set listed under Homo sapiens [21], in the data set listed under Homo sapiens [22] and in the data set listed under Homo sapiens [23] was Active.
As to `CN(CC(=O)N(Cc1ccc(C2CCCCC2)cc1)c1ccc(C(=O)O)cc1)S(=O)(=O)c1c(F)c(F)c(F)c(F)c1F`, the solubility in data set [14] was 7.6 µg/mL (≈ 12.4 µM); in [9], 14 µg/mL (≈ 22.9 µM). Further, the half-life in [15] and in data set [16] was ≥ 17 min each time.
Take `C[C@H](C(=O)N(Cc1ccc(C2CCCCC2)cc1)c1ccc(C(=O)O)c(O)c1)N(C)S(=O)(=O)c1c(F)c(F)c(F)c(F)c1F` [listing 2 of 2 here]: the Activity result in data set [24] is “Non-Toxic”.
For `O=C([O-])c1ccc(N(Cc2ccc(C3CCOCC3)cc2)C(=O)[C@H]2CCCN2S(=O)(=O)c2c(F)c(F)c(F)c(F)c2F)cc1O.[Na+]`, the solubility in data set [14] is 123 µg/mL; in data set [9] it was 117 µg/mL. In addition, in data set [25], the Papp A→B (commonly how fast a substance crosses the layer from the apical side) was 0.2 ×10⁻⁶ cm/s.
Turning to `O=C(O)c1ccc(N(Cc2ccc(C3CCCCC3)cc2)C(=O)[C@H]2CCCN2S(=O)(=O)c2c(F)c(F)c(F)c(F)c2F)cc1O`, the “p-STAT3(Y705) reduction” value in [6] was “Active”. Besides, the inhibition result in data set [7] was “Active”. For the same compound, the outcome in the data set with MDA-MB-231 [3] and with MDA-MB-468 was Active. Moreover, the result in the data set with MCF7 was inactive.
On to `C[C@H](C(=O)N(Cc1ccc(C2CCCCC2)cc1)c1ccc(C(=O)O)cc1Cl)N(C)S(=O)(=O)c1c(F)c(F)c(F)c(F)c1F`, for which the inhibition result in data set [26] and in data set [2] was “Active” in each case. Also, the inhibition result in data set [27], in data set [28] and in data set [29] was “inactive” in each case. The outcome in the data set on MDA-MB-231 [3], with MDA-MB-468, in the data set with MDA-MB-231 [4] and in the data set on MDA-MB-231 [5] was Active. In addition, the outcome with MCF7 was inactive.
Turning to `O=C(O)c1ccc(N(Cc2ccc(C3CCCCC3)cc2)C(=O)[C@@H]2CCCN2S(=O)(=O)c2c(F)c(F)c(F)c(F)c2F)c(F)c1`, the figures for the half-life in data set [15] and in [16] were 54 min and 26 min, respectively. Moreover, the Papp A→B in data set [25] was 0.1 ×10⁻⁶ cm/s.
